Laboratory results from the EternaBench riboswitch data.

Test system: MS2 coat protein
Assay: apparent Kd, MS2 coat protein; higher = weaker binding; RNA-MaP array; FMN 200 µM where present
Summary of the method: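 The apparent Kd is the median of filtered binding-curve fits, one per cluster, to green signal normalised to red-channel RNA signal and control-cluster median Fmax. The clusters were on Illumina sequencing chips, and stalled E. coli RNA polymerase had transcribed the designs on them. Titration used SNAP-549-labelled MS2 coat protein from 0.7 or 1.5 nM, doubling to 3 µM, without and then with constant ligand, in 100 mM Tris-HCl pH 7.5, 80 mM KCl, 4 mM MgCl2, BSA, DTT, yeast tRNA and Tween-20.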

[1] = designed as: OFF switch for flavin mononucleotide, no ligand
[2] = ligand present: flavin mononucleotide, designed as: OFF switch for flavin mononucleotide
[3] = designed as: ON switch for flavin mononucleotide, no ligand
[4] = ligand present: flavin mononucleotide, designed as: ON switch for flavin mononucleotide

| Sequence | apparent Kd [1] | apparent Kd [2] | apparent Kd [3] | apparent Kd [4] |
| --- | --- | --- | --- | --- |
| UGUAUAUAGGCAGGAUAUACAUGAAUAUAUAUGAUGUAGUAUGAUGUAACAUGAGGAUCACCCAUGUAGAAGGGCCAAUAUAUA | 0.0408 µM | 0.135 µM |  |  |
| GGUGCCAUGUAGAAGGCAGAUCCGAUUCAGAUCUGAGGAUAUACAUGAGGAUCACCCAUGUAAAGGCACCGCACGAGAGUGCAA | 0.00812 µM | 0.00911 µM |  |  |
| CCAAUGUAAGGAUAUGACAAUGGUAUCUUCGGAUACCAUUGUCAGAAGGUACAUGAGGAUCACCCAUGUACAAA | 0.0143 µM | 0.0166 µM |  |  |
| CACGCGAAAAGGAGUACAUGAGGAUCACCCAUGUAGGGUGGGAGAAGGCCGGUCGAGAGGUUUAUGGAGGAUAUUUAGGUGUUG |  |  | 0.0788 µM | 0.0525 µM |
| UCAUUAUAAAUCCAUCAUAACUACAUGAGGAUCACCCAUGUGCAGGAUAUCGAUUUUUUAACUUUCGAGAAGGGCAAUUACAGA | 0.0376 µM | 0.0961 µM |  |  |
| AAAUACAGAGGAUAUGUACGAAUUGACAUGAGGAUCACCCAUGUGACUUCGUGCACUUUGACAGAAGGCUGGGAAU | 0.0168 µM | 0.0327 µM |  |  |
| CCUCUACAUGAGGAUCACCCAUGUCAGGAUAUCGUGUGUUUUUUUUCGGCCGCGCGUGCGAGAAGGGACGUCUU | 0.0319 µM | 0.032 µM |  |  |
| CCGGCUGCUGUGAGGAUAUGCCUGUGGGUGCGCGGGCAGAAGGCACAUGAGGAUCACCCAUGUCCUGCGGUCCC | 0.0257 µM | 0.0506 µM |  |  |
| UGAUCUUACAUGAGGAUCACCCAUGUAGACCAGUAACUAACCAGAAGGCACGUAGAGUAAAACAGUGAGGAUAUGGAUGACAUA |  |  | 0.00666 µM | 0.0055 µM |
| GGUUGUCAUCGUCAUCCUUUCGGUACAUGAGGAUCACCCAUGUAGGAUAUGCUGCAUUCGAUGUGGCAGAAGGGCGUGUGUGUU | 0.0235 µM | 0.041 µM |  |  |
| CAAUUUAUAACAGGAUAUAUAAUACAAUAGUUAAUAGAAGGGUUUAAUACAUGAGGAUCACCCAUGUCAUGUGUCAUAAUUACC | 0.0348 µM | 0.0305 µM |  |  |
| CUUUUGUGAGGAUAUCAGUAGUAAAAAAUUAAAAUUACUACUGAGAAGGCACAUGAGGAUCACCCAUGUUCCUC | 0.0401 µM | 0.284 µM |  |  |
| AAAUUCAGAGGAUAUGCGCAUAGAUAAGACUUUGUUUCUUAACAUGAGGAUCACCCAUGUAGAAGGCUGUAAAA | 0.0194 µM | 0.0198 µM |  |  |
| UAACGCGCAUGCAAGGAUAUGUGCAGAGCUACAUGAGGAUCACCCAUGUGGUUAUGCUAUUGAAAACAGAAGGUGCCCUCGCUCA |  |  | 0.0258 µM | 0.0243 µM |
| GUCAGCUCGUGAGGAUAUUCAACACUGCUUCGGCAGUGUAUUAAGAUCACAUGAGGAUCACCCAUGUAGAAGGCACGAGCUGAU | 0.00579 µM | 0.0108 µM |  |  |
| GCACGACAUGUAGGAUAUCGAGCGCCGAGCGCUCGAGAAGGACAUGAGGAUCACCCAUGUAUUCCGAGUGAGUCAGGUCGUGCA | 0.0175 µM | 0.0234 µM |  |  |
| AUUUAUUAGUAAGGAUAUACUAGCGAUUAGCUUGUAGAAGGUACAGUCUUAUGUAUAACAUGUUAACAUGAGGAUCACCCAUGU |  |  | 0.0604 µM | 0.0279 µM |
| AAAGCAACAUGAGGAUCACCCAUGUAGGAUAUCGCUAUUGUAAUCAUGAAACAUGAUUACAAUAGCGAGAAGGACAUAUGCUUU | 0.00677 µM | 0.00948 µM |  |  |
| GCGUACUGAGGAUAUACAUGAGGAUCACCCAUGUGACACAGCGUUUAGUGAUGAAUUUGUAGAAGGCAGUAGGC | 0.146 µM | 0.219 µM |  |  |
| GGAUGACAAAGUCAUCCUUAACGAACAUGAGGAUCACCCAUGUAGGAUAUGCUACUCAAAGAGUAGCAGAAGGACAUGUGCCUU | 0.035 µM | 0.242 µM |  |  |
| UUAUACGUUGAGGAUAUGUCAGUUAGUAUAUUUACAGAAGGCGAUACAUGAGGAUCACCCAUGUUUAUGGGCAU | 0.213 µM | 0.149 µM |  |  |
| UUAUUUUUACAGAAGGUUUAAUAAUAUGUAUGAGAAGGAUAUGUAACAUGAGGAUCACCCAUGUUUCAUCUAUAUGAGGAUCAU | 0.00661 µM | 0.00557 µM |  |  |
| CUUUUGUGAGGAUAUCAGGUGUGCUAGCGUACUGGUACAUCUGAGAAGGCACAUGAGGAUCACCCAUGUUUCUU | 0.0329 µM | 0.0755 µM |  |  |
| CUCCUACAUGAGGAUCACCCAUGUCAGGAUAUCUCAGUGGCACCUAAAGGCGCCACCCAGAGAAGGGACGUGCA | 0.0116 µM | 0.0148 µM |  |  |

| Sequence | apparent Kd [1] | apparent Kd [2] | apparent Kd [3] | apparent Kd [4] |
| --- | --- | --- | --- | --- |
| UUGGACGUCGUAGGAUAUGUAGGAUAUUCCUACAUGAGGAUCACCCAUGUUGAAAUGGAAGAAGGACAGAAGGACGAUGUCCAU |  |  | 0.0569 µM | 0.0118 µM |
| GCUAGUAUUGCAGGAUAUUGAGAAUAAUUUUGGCAAGAAGGGCAUAACAUGAGGAUCACCCAUGUAUUCCUUAGUGAUACUAGC | 0.00658 µM | 0.00611 µM |  |  |
| UAUAUAUAGUAAGGAUAUGUAUAUAUUCUAUAAACAGAAGGUACUGACAUGAGGAUCACCCAUGUUUUAGUGUGGGCAUGUAGA | 0.0339 µM | 0.0305 µM |  |  |
| AUGGUUCUCGUAGGAUAUGUAGGAUAUGCCUACAUGAGGAUCACCCAUGUUCGCAUGGCAGAAGGACAGAAGGACGAUCACCAA |  |  | 0.365 µM | 0.0192 µM |
| UUGAGUUAGCAGGAUAUGGGCAGCAGGAUGCUUCCAGAAGGGCUGACAUGAGGAUCACCCAUGUUCCCAUGCUU | 0.0477 µM | 0.0636 µM |  |  |
| AUUUAGUGCGAGAAGGCGUGGUCACAUGAGGAUCACCCAUGUCAGUACACGAGGAUAUCGAUCCGCUAUGUAAAUAUAUGCGGC |  |  | 0.078 µM | 0.00751 µM |
| CUUGUGUUAGGAUAUGCGCCCUGAAGUGGCAGGGCCAGAGAGCAGAAGGGACAUGAGGAUCACCCAUGUGUGAC | 0.0843 µM | 0.127 µM |  |  |
| UAAUAAUAAUAAUAAUCCUGCAUACAUGAGGAUCACCCAUGUAAGGAUAUCGUCAGGAAUACUGACGAGAAGGUACAUAGCAGG | 0.0158 µM | 0.0193 µM |  |  |
| AAAACAUGAGGAUCACCCAUGUAAAGAACGGUUAAUAAAUGUGAGGAUAUACUAAAAUUUACGUAGUAGAAGGCACUGGGUACA |  |  | 0.0208 µM | 0.0251 µM |
| CGACACCAGACAGGAUAUGCUGGACUUUGUCCAGCAGAAGGGUCUAAACAUGAGGAUCACCCAUGUAUGGUGUCGAAAUUUAAU |  |  | 0.0511 µM | 0.00806 µM |
| CGCAAUAUACAGAAGGAGUUAUUUAGAGGUUUACUAGGAUAUGUUCACAUGAGGAUCACCCAUGUCAUAUGGAGUUUUAUUGCG | 0.00925 µM | 0.00833 µM |  |  |
| ACAUGAGGAUCACCCAUGUUAAAUUAGGAUAUUUGACUGCACAUGAGGUUCACCCAUGUUCUACCGAAGAAGGGAUUAAUAAUU |  |  | 0.05 µM | 0.0498 µM |
| UUUUUAUUUGAAGGAUAUACUUAACAUGAGGAUCACCCAUGUGGUGUUGUGAGUGAGUGAGUUUAGUAGAAGGUCAAUUCUUUU | 0.401 µM | 0.696 µM |  |  |
| AUACAUCUUCGAGGAUAUCGGUGAUAAAUUUUACGAGAAGGCGAUGAAAGAUAUAAUCUUAUAUACAUGAGGAUCACCCAUGUU |  |  | 0.026 µM | 0.0241 µM |
| ACGUUUUAUGCAGGAUAUUGACUUAUAUUUAAACAAGAAGGGCAUUACAUGAGGAUCACCCAUGUUAUCAUGGUAUUUAAGUUC | 0.04 µM | 0.0604 µM |  |  |
| GCUCAUAUCACAGGAUAUGGCCAGCAAAUUUGGCCAGAAGGGUGAUUCAUAUUAAAAUCACAUGAGGAUCACCCAUGUACGGCA |  |  | 0.166 µM | 0.321 µM |
| AAUGGGCACCAGAAGGACAUGAGGAUCACCCAUGUAGGAUAUGGGCGUUGAAGAUGUCGGAACGAGUUGCUGGAAAGAUAUGGA |  |  | 0.194 µM | 0.0206 µM |
| GACUUGCGCACAGGAUAUCCACGGAGCGGACGUGGAGAAGGGUGACAUGAGGAUCACCCAUGUACGUAAGUCUGGAUCACUCCC |  |  | 0.108 µM | 0.0331 µM |
| AUUUUAAAGGGAGGAUAUACAUGAGGAUCACCCAUGUAAACGUGAGGAUCACCCAUGUAAACAAUGUAGAAGGCCUAAAUCUAU | 0.0861 µM | 0.0736 µM |  |  |
| ACCAGGGAUUCAGGAUAUAUUAGCCGAGGCCGCGUAGAAGGGAAAUCCUGACAUGAGGAUCACCCAUGUCGACCCGCCUUCCUA |  |  | 0.0476 µM | 0.0468 µM |
| GUAUGGAGGGAGAAGGGCUAGGAGGUCCAGCUUAUGUGUGUUGCAACAUGAGGAUCACCCAUGUAGCAGGAUAUCCCUUGUACA | 0.0444 µM | 0.242 µM |  |  |
| GAAGAGACAGGAUAUACAUGAGGAUCACCCAUGUGAGUAUGUUGGAGGCGGAGGAGGUGUAGAAGGGUCAAAGA | 0.0243 µM | 0.0261 µM |  |  |
| GCUGCAAAUGAGAAGGCGAUCAUGAAACAUGAUCGAGGAUAUCAUGUUUACAUGAGGAUCACCCAUGUAUGGGUAUAUUGCAGC |  |  | 0.707 µM | 0.0143 µM |
| AGGGAGUUAGGAUAUGCUGCUCGUCACUUGCGUGAUGAGUAGCAGAAGGAACAUGAGGAUCACCCAUGUAAAAA | 0.0312 µM | 0.0303 µM |  |  |
